For data set [1], the system named is MDA-MB-231. Put plainly: Antiproliferative activity against triple negative human MDA-MB-231 cells assessed as reduction in cell growth incubated for 48 hrs by MTT assay. It is filed as functional, cell-based. Conditions: MDA-MB-231, 48 h. The procedure, abridged:
(§1)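 MTT viability: MCF-7 and MDA-MB-231 seeded 1×10^4 cells/well, exposed to DMSO or 0.01-100 μM for 48 h; MTT (5 mg/mL in PBS) added 4 h, formazan dissolved in DMSO, OD 550 nm; quadruplicate wells; IC50 fitted for compounds giving >50% inhibition at 10 µM; at least three independent experiments.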
Background: Tetrazolium assays rely on reduction of a dye to a coloured formazan, in cell work by metabolically active cells.

The subject of data set [2] is MCF7. The experiment in a line: Antiproliferative activity against ER-positive human MCF7 cells assessed as reduction in cell growth incubated for 48 hrs by MTT assay. It is filed as functional, cell-based. Conditions: MCF7, 48 h. The procedure, abridged: as §1
Data set [3] has as its system MDA-MB-231. Put plainly: Antiproliferative activity against triple negative human MDA-MB-231 cells assessed as reduction in cell growth at 10 uM incubated for 48 hrs by MTT assay relative to control. It is filed as functional. Particulars: MDA-MB-231, 48 h. The method, boiled down: as §1
The test system of data set [4] is MCF7. The experiment in a line: Antiproliferative activity against ER-positive human MCF7 cells assessed as reduction in cell viability at 10 uM incubated for 48 hrs by MTT assay relative to control. Format: functional. Conditions: MCF7, 48 h. The procedure, abridged:
as §1

Data set [5] relates to MCF-10A. The experiment in a line: Antiproliferative activity against human MCF10A cells assessed as reduction in cell growth incubated for 72 hrs by MTT assay. It is filed as functional, cell-based. The method, boiled down:
(§2)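 MTT viability after 72 h exposure at indicated concentrations; cells seeded at 1×10^3 cells/well (T47D, MDA-MB-468, MCF-10A, MCF-7/ADR) in 96-well plates; quadruplicate wells, independently repeated three times; IC50 as mean ± SE of at least three experiments.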

For data set [6], the system named is T47D. Put plainly: Antiproliferative activity against ER-positive human T47D cells assessed as reduction in cell growth incubated for 72 hrs by MTT assay. It is filed as functional, cell-based. The method, boiled down: as §2
For data set [7], the system named is MDA-MB-468. The experiment in a line: Antiproliferative activity against triple negative human MDA-MB-468 cells assessed as reduction in cell growth incubated for 72 hrs by MTT assay. Format: functional, cell-based. Particulars: MDA-MB-468, 72 h. The procedure, abridged: as §2
Data set [8] concerns MDA-MB-231. Put plainly: Antitumor activity against triple-negative human MDA-MB-231 cells xenografted in mouse assessed as reduction in tumor growth at 40 mg/kg, ip administered once daily for 7 days. Format: functional. Particulars: MDA-MB-231, ip, 168 h, read-out: GI. The method, boiled down: (§3)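 Female nude mice (6 weeks) given 2.5×10^6 MDA-MB-231 cells in PBS into third mammary fat pad, randomized into four groups; at 200 mm³ tumor volume dosed i.p. daily for 7 days in 50% DMSO/50% PEG vehicle; tumor volume (0.5×L×W²) and body weight measured daily; one-way ANOVA.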
A general note: A xenograft is tissue or cells of one species grown in another, often human tumour cells in immunodeficient mice.

Data set [9] can be described thus: Toxicity in mouse xenografted with triple negative human MDA-MB-231 cells assessed as body weight at 40 mg/kg, ip administered once daily for 7 days. It is filed as organism-based. Conditions: in vivo, 168 h. The method, boiled down: as §3
The subject of data set [10] is MDA-MB-231. Put plainly: Potency index, ratio of SMBA1 IC50 to compound IC50 for antiproliferative activity against triple negative human MDA-MB-231 cells assessed as reduction in cell growth incubated for 48 hrs by MTT assay. Format: functional.
Data set [11] deals with MCF7. Put plainly: Potency index, ratio of SMBA1 IC50 to compound IC50 for antiproliferative activity against ER-positive human MCF7 cells assessed as reduction in cell growth incubated for 48 hrs by MTT assay. It is filed as functional.
Data set [12] concerns MDA-MB-231. Put plainly: Antitumor activity against triple-negative human MDA-MB-231 cells xenografted in mouse assessed as reduction in tumor growth at 20 mg/kg, ip administered once daily for 7 days. Particulars: MDA-MB-231, ip, 168 h, read-out: GI. It is filed as functional. The procedure, abridged: as §3
The nature of data set [13]: Toxicity in mouse xenografted with triple negative human MDA-MB-231 cells assessed as body weight at 20 mg/kg, ip administered once daily for 7 days. Conditions: in vivo, 168 h. It is filed as organism-based. The method, boiled down: as §3

pIC50: −log10 of the molar value.

With `Nc1ncccc1C=C1c2ccccc2-c2ccc([N+](=O)[O-])cc21`, the pIC50 in [1] and in [2] was less than 5.00 each time.

Turning to `O=[N+]([O-])c1ccc2c(c1)C(=Cc1cccnc1O)c1ccccc1-2`, the pIC50 in data set [1] was less than 5.00.

On to `CC[C@H](N)COc1ccccc1C=C1c2ccccc2-c2ccc([N+](=O)[O-])cc21`, for which the pIC50 in data set [1] is 5.29; in data set [2] it was 5.33. Also, the inhibition at 10 µM in [3] and in data set [4] was greater than 50% each time.

Consider `CC(C)(C)OC(=O)NCCOc1ccccc1C=C1c2ccccc2-c2ccc([N+](=O)[O-])cc21`, for which the negative-log IC50 (pIC50) in data set [1] and in data set [2] was less than 5.00 throughout.

As to `COc1ncccc1C=C1c2ccccc2-c2ccc([N+](=O)[O-])cc21`, the negative-log IC50 (pIC50) in data set [1] and in data set [2] was less than 5.00 throughout.

On to `CC(C)[C@H](N)COc1ccccc1C=C1c2ccccc2-c2ccc([N+](=O)[O-])cc21`, for which the negative logarithm of the IC50 (pIC50) in data set [1] was 5.30; in data set [2] it was 5.35. The inhibition at 10 µM in [3] and in data set [4] was greater than 50% throughout.

On to `NCCCCOc1ccccc1C=C1c2ccccc2-c2ccc([N+](=O)[O-])cc21`, for which the figures for the negative-log IC50 (pIC50) in data set [1] and in data set [2] were 5.44 and 5.24, respectively. In addition, the inhibition at 10 µM in data set [3] and in data set [4] was greater than 50% in each case.

Turning to `O=[N+]([O-])c1ccc2c(c1)C(=Cc1ccccc1OCCN1CCNCC1)c1ccccc1-2`, the pIC50 in data set [1] was 5.46; in [2], 5.30. The inhibition at 10 µM in data set [3] and in data set [4] was greater than 50% throughout.

For the molecule `O=[N+]([O-])c1ccc2c(c1)C(=Cc1ccccc1OCCN1CCN(S(=O)(=O)C3CC3)CC1)c1ccccc1-2`, the negative logarithm of the IC50 (pIC50) in data set [1] is less than 5.00.

`Nc1ccccc1C=C1c2ccccc2-c2ccc([N+](=O)[O-])cc21`: the pIC50 in data set [1] and in data set [2] was less than 5.00 throughout.

For `O=[N+]([O-])c1ccc2c(c1)C(=Cc1ccccc1O)c1ccccc1-2`, the pIC50 in data set [1] was 5.25; in data set [2], 5.08; in data set [5], 5.12; in data set [6], 4.98; in data set [7], 4.79. Besides, the inhibition at 10 µM in [3] and in data set [4] was greater than 50% in each case. Further, the inhibition in vivo at 40 mg/kg in data set [8] amounted to 51%. The Activity result in data set [9] is “Non-Toxic”.

For `NCCOc1ccccc1C=C1c2ccccc2-c2ccc([N+](=O)[O-])cc21`, the pIC50 in data set [1] was 5.49; in data set [2], 5.42; in [5] it was 5.36; in [6], 5.02; in [7], 5.06. The inhibition at 10 µM in data set [3] and in [4] was greater than 50% in each case. Moreover, the “Ratio IC50” value in data set [10] and in data set [11] was 1.7 - 2.2 throughout. In addition, the inhibition in vivo at 20 mg/kg in data set [12] was 57%. Further, the Activity result in data set [13] is reported as “Non-Toxic”.

With `CN(C)CCNc1ccccc1C=C1c2ccccc2-c2ccc([N+](=O)[O-])cc21`, the negative-log IC50 (pIC50) in data set [1] and in [2] was less than 5.00 each time.

With `O=[N+]([O-])c1ccc2c(c1)C(=Cc1ccccc1OC1CCNCC1)c1ccccc1-2`, the negative logarithm of the IC50 (pIC50) in [1] is 5.45; in [2], 5.26. Besides, the inhibition at 10 µM in data set [3] and in data set [4] was greater than 50% each time.

With `O=[N+]([O-])c1ccc2c(c1)C(=Cc1ccccc1OCCN1CCOCC1)c1ccccc1-2`, the pIC50 in [1] is less than 5.00.

As to `O=[N+]([O-])c1ccc2c(c1)C(=Cc1cccnc1N1CCNCC1)c1ccccc1-2`, the negative-log IC50 (pIC50) in data set [1] was 5.37; in [2], 5.30. Moreover, the inhibition at 10 µM in data set [3] and in data set [4] was greater than 50% in each case.

As for `CC(=O)NCCOc1ccccc1C=C1c2ccccc2-c2ccc([N+](=O)[O-])cc21`, the pIC50 in [1] and in data set [2] was less than 5.00 in each case.

With `NCCOc1ccc(C=C2c3ccccc3-c3ccc([N+](=O)[O-])cc32)cc1`, the values for the pIC50 in data set [1] and in data set [2] were 5.19 and 5.07, respectively. For the same molecule, the inhibition at 10 µM in data set [3] and in [4] was greater than 50% each time.

Consider `O=[N+]([O-])c1ccc2c(c1)C(=Cc1ccccc1Br)c1ccccc1-2`, for which the negative logarithm of the IC50 (pIC50) in data set [1] and in [2] was less than 5.00 each time.

For the molecule `NCCOCCOc1ccccc1C=C1c2ccccc2-c2ccc([N+](=O)[O-])cc21`, the pIC50 in [1] was 5.03; in data set [2], 5.21. Moreover, the inhibition at 10 µM in data set [3] and in data set [4] was greater than 50% each time.

In the case of `NCCOc1cccc(C=C2c3ccccc3-c3ccc([N+](=O)[O-])cc32)c1`, the negative-log IC50 (pIC50) in [1] is 5.31; in [2], 5.42. Besides, the inhibition at 10 µM in data set [3] and in data set [4] was greater than 50% in each case.

For `NCCCOc1ccccc1C=C1c2ccccc2-c2ccc([N+](=O)[O-])cc21`, the negative-log IC50 (pIC50) was 5.27 in data set [1] and 5.29 in data set [2]. Further, the inhibition at 10 µM in data set [3] and in data set [4] was greater than 50% in each case.

As for `CNCCOc1ccccc1C=C1c2ccccc2-c2ccc([N+](=O)[O-])cc21`, the figures for the pIC50 in data set [1] and in data set [2] were 5.26 and 5.37, respectively. The inhibition at 10 µM in [3] and in data set [4] was greater than 50% in each case.

On to `O=[N+]([O-])c1ccc2c(c1)C(=Cc1ccccc1OCCF)c1ccccc1-2`, for which the pIC50 in data set [1] and in data set [2] was less than 5.00 in each case.

As for `NCCOc1ccccc1C=C1c2ccccc2-c2ccc(N)cc21`, the pIC50 was 5.22 in [1] and 5.20 in data set [2]. The inhibition at 10 µM in data set [3] and in [4] was greater than 50% throughout.

Consider `CN1CCN(c2ncccc2C=C2c3ccccc3-c3ccc([N+](=O)[O-])cc32)CC1`, for which the negative-log IC50 (pIC50) in data set [1] and in [2] was less than 5.00 throughout.

As for `CC(=O)N1CCN(CCOc2ccccc2C=C2c3ccccc3-c3ccc([N+](=O)[O-])cc32)CC1`, the pIC50 in data set [1] and in data set [2] was less than 5.00 in each case.

Regarding `NC[C@H](CCl)Oc1ccccc1C=C1c2ccccc2-c2ccc([N+](=O)[O-])cc21`, the pIC50 in data set [1] and in data set [2] was less than 5.00 each time.

Consider `CS(=O)(=O)N1CCN(CCOc2ccccc2C=C2c3ccccc3-c3ccc([N+](=O)[O-])cc32)CC1`, for which the pIC50 in data set [1] was less than 5.00.

Regarding `O=[N+]([O-])c1ccc2c(c1)C(=Cc1ccccc1OCCN1CCCCC1)c1ccccc1-2`, the pIC50 in data set [1] is 5.06; in data set [2], less than 5.00. Further, the inhibition at 10 µM in data set [3] is greater than 50%.

For `O=[N+]([O-])c1ccc2c(c1)C(=Cc1ccccc1OCCO)c1ccccc1-2`, in [1], the negative-log IC50 (pIC50) is less than 5.00.

`COc1ccccc1C=C1c2ccccc2-c2ccc([N+](=O)[O-])cc21`: the pIC50 in data set [1] and in data set [2] was less than 5.00 each time.

For `CN(C)CCOc1ccccc1C=C1c2ccccc2-c2ccc([N+](=O)[O-])cc21`, the pIC50 in [1] and in [2] was less than 5.00 throughout.

Regarding `Nc1ccc2c(c1)C(=Cc1ccccc1O)c1ccccc1-2`, the pIC50 in [1] and in [2] was less than 5.00 each time.

`CN1CCN(CCOc2ccccc2C=C2c3ccccc3-c3ccc([N+](=O)[O-])cc32)CC1`: the pIC50 was less than 5.00 in [1] and 5.02 in data set [2]. For the same molecule, in [4], the inhibition at 10 µM was greater than 50%.

Usually pIC50 stands for the negative decadic logarithm of the IC50, by convention in mol/L. For orientation: inhibition means the change of the read-out against control, counted positive when it falls.

Values taken from ChEMBL document CHEMBL4364270, “Structure-activity relationship studies on Bax activator SMBA1 for the treatment of ER-positive and triple-negative breast cancer” (Eur J Med Chem, 2019).
